One series deals with Hepatocyte. In words: Intrinsic apparent clearance in human hepatocytes assessed per 10^6 cells. The class given is ADME, cell-based. Summed up: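 Stability incubations in NADPH-supplemented human liver microsomes or cryopreserved human hepatocytes. Total apparent intrinsic clearance scaled from the in vitro half-life; microsomes reported per mg protein, hepatocytes per 10⁶ cells.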

Series [1] is described as follows: Plasma clearance in Wistar rat at 1 mg/kg, iv and 3 or 5 mg/kg, po. It counts as ADME, organism-based. In a few lines: (§1)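 Male CD-1 mice (25−35 g), cannulated Wistar-Han rats (250 g), beagle dogs (12 kg) and cynomolgus monkeys (7 kg), fasted overnight and fed 1.0 or 2.0 h after dosing. iv 1 mg/kg in saline or 12% sulfobutyl ether β-cyclodextrin; po 3 or 5 mg/kg in 0.5% methylcellulose. Parameters calculated from plasma concentration−time data; mean ± SD for n = 3, individual values for n = 2.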

Series [2] in a line: Plasma clearance in Beagle dog at 1 mg/kg, iv and 3 or 5 mg/kg, po. It counts as ADME, organism-based, Canis lupus familiaris. Summed up: as §1
Series [3] in a line: Elimination half life in cynomolgus monkey at 1 mg/kg, iv and 3 or 5 mg/kg, po. The class given is ADME, organism-based, Macaca fascicularis. The note with it: in vivo. Summed up: as §1
Series [4] is described as follows: Oral bioavailability in Beagle dog at 3 or 5 mg/kg. The class given is ADME, organism-based, Canis lupus familiaris. The note with it: in vivo. Summed up:
(§2)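 Male CD-1 mice, Wistar-Han rats, beagle dogs and cynomolgus monkeys, fasted overnight and fed after dosing. Given po at 3 or 5 mg/kg in 0.5% methylcellulose, with an iv reference dose of 1 mg/kg. Bioavailability derived from plasma concentration−time data; mean ± SD (n = 3) or individual values (n = 2).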

Series [5] in a line: Oral bioavailability in cynomolgus monkey at 3 or 5 mg/kg. It counts as ADME, organism-based, Macaca fascicularis. The note with it: in vivo. Summed up: as §2
Series [6] is described as follows: Fraction unbound in mouse plasma at 2 uM by equilibrium dialysis method. It counts as ADME, cell-free. Summed up: (§3)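 Compound at 2 μM in mouse, rat, dog, monkey or human plasma; unbound fraction measured by equilibrium dialysis and reported as a mean.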
Series [7] in a line: Fraction unbound in rat plasma at 2 uM by equilibrium dialysis method. The class given is ADME, cell-free. In a few lines: as §3
Series [8] is described as follows: Fraction unbound in monkey plasma at 2 uM by equilibrium dialysis method. It counts as ADME, cell-free, Macaca mulatta. The note with it: rhesus monkey. Summed up: as §3
The target in the next series is Cytochrome P450 2C19 (Homo sapiens, UniProt P33261). In words: Reversible inhibition of CYP2C19 (S)-Mephenytoin 4'-hydroxylase activity in human liver microsomes by LC-MS/MS analysis. It counts as ADME. Summed up:
(§4)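 Reversible inhibition of the major CYP enzymes tested in human liver microsomes using established protocols.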

A further series has as its target Cytochrome P450 3A4 (Homo sapiens, UniProt P08684). Put plainly: Reversible inhibition of CYP3A4 in human liver microsomes by LC-MS/MS analysis. It counts as ADME. In a few lines:
as §4

In a further series the target is T1, Cytochrome P450 2C8 (Homo sapiens, UniProt P10632).
T1 sequence (P10632 whole entry): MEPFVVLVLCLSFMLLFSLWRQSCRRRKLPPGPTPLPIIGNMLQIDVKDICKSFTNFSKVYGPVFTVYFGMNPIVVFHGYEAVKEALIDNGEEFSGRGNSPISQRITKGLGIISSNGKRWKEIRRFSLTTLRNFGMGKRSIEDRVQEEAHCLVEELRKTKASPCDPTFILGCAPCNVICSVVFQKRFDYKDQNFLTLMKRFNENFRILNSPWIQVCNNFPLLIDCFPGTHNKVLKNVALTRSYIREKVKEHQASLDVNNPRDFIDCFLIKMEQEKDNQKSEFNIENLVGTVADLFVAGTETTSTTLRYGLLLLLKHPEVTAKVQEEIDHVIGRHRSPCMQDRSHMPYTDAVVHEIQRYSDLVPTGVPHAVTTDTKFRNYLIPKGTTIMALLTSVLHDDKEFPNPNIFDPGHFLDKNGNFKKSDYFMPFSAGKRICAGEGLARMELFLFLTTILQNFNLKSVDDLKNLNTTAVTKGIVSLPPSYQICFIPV
Put plainly: Time-dependent inhibition of CYP2C8 in human liver microsomes. The class given is ADME. Summed up: (§5)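 Time- and concentration-dependent CYP inhibition assessed by an IC₅₀ shift assay in human liver microsomes.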

In a further series the target is Cytochrome P450 2D6 (Homo sapiens, UniProt P10635). In words: Time-dependent inhibition of CYP2D6 in human liver microsomes. The class given is ADME. Summed up: as §5
Sequence of Cytochrome P450 2D6 (P10635 whole entry): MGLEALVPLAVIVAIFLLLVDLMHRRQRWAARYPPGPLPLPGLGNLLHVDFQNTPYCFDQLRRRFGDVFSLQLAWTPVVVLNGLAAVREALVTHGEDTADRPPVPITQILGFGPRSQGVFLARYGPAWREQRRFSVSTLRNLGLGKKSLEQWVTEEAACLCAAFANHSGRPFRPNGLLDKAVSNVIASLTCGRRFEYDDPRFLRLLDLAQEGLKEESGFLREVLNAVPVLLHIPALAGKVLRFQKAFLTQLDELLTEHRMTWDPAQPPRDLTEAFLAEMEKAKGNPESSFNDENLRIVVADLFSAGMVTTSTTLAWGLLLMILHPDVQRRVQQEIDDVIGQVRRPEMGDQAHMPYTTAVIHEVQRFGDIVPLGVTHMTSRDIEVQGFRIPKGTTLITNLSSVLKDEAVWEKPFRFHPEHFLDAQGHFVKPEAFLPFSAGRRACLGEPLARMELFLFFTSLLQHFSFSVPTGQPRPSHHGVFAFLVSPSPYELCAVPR
Series [9] is described as follows: Drug excretion in Beagle dog urine at 1 mg/kg, iv. The class given is ADME, organism-based, Canis lupus familiaris. The note with it: read-out: Drug excretion. Summed up:
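Male animals (beagle dogs 12 kg, Wistar-Han rats 250 g, cynomolgus monkeys 7 kg), fasted overnight and fed 1.0 or 2.0 h after dosing, water ad libitum. Dosed iv at 1 mg/kg in saline or 12% sulfobutyl ether β-cyclodextrin. Fraction of the iv dose excreted unchanged in urine.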

Series [10] has as its target T2, Thyroid peroxidase (Homo sapiens) (UniProt P07202).
T2 sequence (whole entry): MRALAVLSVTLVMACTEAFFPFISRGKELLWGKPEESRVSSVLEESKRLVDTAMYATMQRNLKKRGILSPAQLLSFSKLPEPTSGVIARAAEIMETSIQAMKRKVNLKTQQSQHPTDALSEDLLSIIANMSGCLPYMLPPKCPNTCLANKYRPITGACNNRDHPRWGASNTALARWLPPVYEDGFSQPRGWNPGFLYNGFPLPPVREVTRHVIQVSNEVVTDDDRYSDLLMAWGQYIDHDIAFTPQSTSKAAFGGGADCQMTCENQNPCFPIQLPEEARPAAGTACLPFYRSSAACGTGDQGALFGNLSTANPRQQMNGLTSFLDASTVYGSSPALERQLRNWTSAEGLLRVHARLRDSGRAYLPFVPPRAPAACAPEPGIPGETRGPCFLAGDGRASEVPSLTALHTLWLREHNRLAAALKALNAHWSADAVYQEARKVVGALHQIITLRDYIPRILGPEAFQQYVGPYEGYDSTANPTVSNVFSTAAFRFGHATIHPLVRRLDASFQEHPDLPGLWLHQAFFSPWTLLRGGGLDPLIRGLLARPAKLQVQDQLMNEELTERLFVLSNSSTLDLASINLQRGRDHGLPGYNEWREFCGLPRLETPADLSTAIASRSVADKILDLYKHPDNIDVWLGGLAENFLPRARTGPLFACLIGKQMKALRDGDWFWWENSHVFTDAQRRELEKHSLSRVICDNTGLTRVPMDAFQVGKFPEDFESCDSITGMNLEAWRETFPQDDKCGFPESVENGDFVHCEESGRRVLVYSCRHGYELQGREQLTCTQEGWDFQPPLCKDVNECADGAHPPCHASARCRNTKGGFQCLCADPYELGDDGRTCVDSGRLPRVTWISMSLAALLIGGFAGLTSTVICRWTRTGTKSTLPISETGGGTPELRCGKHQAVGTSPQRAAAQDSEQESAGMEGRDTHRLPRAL
Put plainly: Inhibition of TPO (unknown origin) using Amplex Red as substrate assessed as formation of resorufin by measuring ratio of Kinact to Ki measured every 20 secs by spectrophotometric analysis. Summed up:
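Amplex Red oxidation to resorufin in 50 mM sodium phosphate pH 7.4, 150 mM NaCl, 1 mM DTPA, 2 μM H2O2, 30 μM Amplex Red, 2% DMSO. Reaction started by adding TPO. Background rate measured with bovine catalase added and subtracted. Fluorescence (ex 530/em 580) read every 20 s at room temperature. kinact/KI taken from initial rates over the first 300 s. Geometric mean of at least two experiments.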

The nature of series [11]: Fraction unbound in human plasma by equilibrium dialysis method. The class given is ADME, cell-free. Summed up:
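Fraction unbound in human plasma measured by equilibrium dialysis; mean of three individual determinations.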

Sequence of Cytochrome P450 3A4 (P08684 whole entry): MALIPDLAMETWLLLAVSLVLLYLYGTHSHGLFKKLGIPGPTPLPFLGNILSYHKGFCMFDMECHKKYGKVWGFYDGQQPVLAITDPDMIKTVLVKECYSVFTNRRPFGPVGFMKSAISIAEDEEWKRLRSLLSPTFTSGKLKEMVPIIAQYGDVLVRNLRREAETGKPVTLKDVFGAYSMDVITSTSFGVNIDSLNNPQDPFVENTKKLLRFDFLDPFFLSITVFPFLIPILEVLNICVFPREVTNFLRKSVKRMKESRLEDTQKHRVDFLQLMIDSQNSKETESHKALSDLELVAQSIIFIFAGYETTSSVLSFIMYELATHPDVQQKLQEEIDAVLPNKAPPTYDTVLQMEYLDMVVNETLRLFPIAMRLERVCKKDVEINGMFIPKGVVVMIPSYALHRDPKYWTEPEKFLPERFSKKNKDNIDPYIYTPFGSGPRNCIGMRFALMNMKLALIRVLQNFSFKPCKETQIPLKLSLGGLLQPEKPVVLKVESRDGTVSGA
Sequence of Cytochrome P450 2C19 (P33261 whole entry): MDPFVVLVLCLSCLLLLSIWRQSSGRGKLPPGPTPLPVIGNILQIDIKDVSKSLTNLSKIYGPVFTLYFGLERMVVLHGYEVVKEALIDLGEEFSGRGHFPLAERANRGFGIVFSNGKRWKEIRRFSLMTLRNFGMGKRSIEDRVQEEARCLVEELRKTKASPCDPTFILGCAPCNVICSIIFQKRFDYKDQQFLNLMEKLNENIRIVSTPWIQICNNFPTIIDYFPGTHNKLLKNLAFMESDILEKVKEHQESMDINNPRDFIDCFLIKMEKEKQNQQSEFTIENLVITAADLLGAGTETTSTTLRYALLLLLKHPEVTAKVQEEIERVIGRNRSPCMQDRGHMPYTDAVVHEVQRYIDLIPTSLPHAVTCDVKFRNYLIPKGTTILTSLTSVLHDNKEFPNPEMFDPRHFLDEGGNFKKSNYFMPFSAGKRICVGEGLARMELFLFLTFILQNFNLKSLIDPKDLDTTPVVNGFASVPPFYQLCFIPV

Regarding `COc1ccc(Cl)cc1-c1cc(=O)[nH]c(=S)n1CC(N)=O` [PF-06282999], the “CLH(app)” value in the series on Hepatocyte was under 6 µL/min. Moreover, the clearance came out at 41.8 mL/min/kg in series [1] and 3.39 mL/min/kg in series [2]. This molecule also gave a half-life in series [3] of 3.28 h. The bioavailability in [4] amounted to 75%; in [5], 76%. Also, the fraction unbound at 2 µM in series [6] is 0.451; in series [7], 0.447; in [8], 0.536. Further, the IC50 on Cytochrome P450 2C19, against Cytochrome P450 3A4, on Cytochrome P450 2C8 and on Cytochrome P450 2D6 was over 100 µM throughout. Moreover, the dose excreted in [9] turned out to be 26%.

Turning to `COc1ccc(-c2cc(=O)[nH]c(=S)n2CCO)c(OC)c1`, in series [10], the log(ratio) is under 0.5. This molecule also gave a fraction unbound in [11] of 0.5. Further, in the series with Hepatocyte, the “CLH(app)” value was under 6 µL/min. The clearance amounted to 59.3 mL/min/kg in series [1] and 11.9 mL/min/kg in [2]. The same molecule yielded a bioavailability in [4] of 16%.

In the case of `COc1ccc(-c2cc(=O)[nH]c(=S)n2CC(N)=O)c(OC)c1`, the log(ratio) in series [10] was under 0.5. Besides, the fraction unbound in [11] came to 0.5. Also, the “CLH(app)” value with Hepatocyte was under 6 µL/min. For the same molecule, the clearance came out at 35.1 mL/min/kg in series [1] and 1.31 mL/min/kg in series [2]. In addition, the bioavailability in series [4] was 31%.

Take `COc1ccc(OC)c(-c2cc(=O)[nH]c(=S)n2CC(N)=O)c1`: the log(ratio) in series [10] is under 0.5. The same molecule showed a fraction unbound in series [11] of 0.6. In the series with Hepatocyte, the “CLH(app)” value was under 6 µL/min. In addition, the clearance is 37.6 mL/min/kg in series [1] and 7.07 mL/min/kg in series [2]. Besides, the bioavailability in series [4] amounted to 100%.

As for `COc1ccc(-c2cc(=O)[nH]c(=S)n2CCN)c(OC)c1`, the log(ratio) in [10] is under 0.5. Also, the fraction unbound in [11] stood at 0.7. Also, the “CLH(app)” value with Hepatocyte amounted to 2.9 µL/min. In addition, the clearance is 70.3 mL/min/kg in series [1] and 13.4 mL/min/kg in series [2]. The molecule further showed a bioavailability in [4] of 84%.

Source of the values: ChEMBL document CHEMBL3632461 (J Med Chem, 2015).
